According to ChEMBL document CHEMBL1136016, “Synthesis, biological activity, and molecular modeling investigation of new pyrazolo[4,3-e]-1,2,4-triazolo[1,5-c]pyrimidine derivatives as human A(3) adenosine receptor antagonists” (J Med Chem, 2002):
Values belong to the compound of their own block, whether it stands above or below them.

Legend:
[1] = molecular target: Adenosine receptors; A2b & A3 (Homo sapiens) (UniProt P29275+P0DMS8); experiment: Selectivity ratio (h2B/hA3); assay type: protein assay
Adenosine receptor A3 [2] = molecular target: T1, Adenosine receptor A3 (Homo sapiens, UniProt P0DMS8); experiment: Displacement of [3H]MRE3008-F20 from human Adenosine A3 receptor expressed in HEK cells; range 0.11-0.18; assay type: cell-based, HEK293
T1 sequence (P0DMS8 whole entry): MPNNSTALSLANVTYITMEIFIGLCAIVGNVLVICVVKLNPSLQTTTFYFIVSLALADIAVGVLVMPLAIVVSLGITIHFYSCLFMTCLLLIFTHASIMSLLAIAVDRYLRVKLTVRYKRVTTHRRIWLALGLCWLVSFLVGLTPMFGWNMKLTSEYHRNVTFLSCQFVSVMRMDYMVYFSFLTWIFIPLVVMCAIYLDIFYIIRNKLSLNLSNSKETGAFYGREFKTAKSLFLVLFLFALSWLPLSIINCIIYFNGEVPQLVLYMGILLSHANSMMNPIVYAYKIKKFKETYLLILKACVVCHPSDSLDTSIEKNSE

Adenosine receptor A2a [3] = molecular target: T2, Adenosine receptor A2a (Homo sapiens, UniProt P29274); experiment: Displacement of [3H]SCH-58261 from human Adenosine A2A receptor expressed in HEK293 cells; range 23-40; assay type: cell-based
[4] = molecular target: Adenosine receptors; A1 & A3 (Homo sapiens) (UniProt P30542+P0DMS8); experiment: Selectivity ratio (hA1/hA3); assay type: protein assay
Adenosine receptor A1 [5] = molecular target: T3, Adenosine receptor A1 (Homo sapiens, UniProt P30542); experiment: Displacement of [3H]DPCPX from human Adenosine A1 receptor expressed in CHO cells; range 248-276; assay type: cell-based
T3 sequence (P30542 whole entry): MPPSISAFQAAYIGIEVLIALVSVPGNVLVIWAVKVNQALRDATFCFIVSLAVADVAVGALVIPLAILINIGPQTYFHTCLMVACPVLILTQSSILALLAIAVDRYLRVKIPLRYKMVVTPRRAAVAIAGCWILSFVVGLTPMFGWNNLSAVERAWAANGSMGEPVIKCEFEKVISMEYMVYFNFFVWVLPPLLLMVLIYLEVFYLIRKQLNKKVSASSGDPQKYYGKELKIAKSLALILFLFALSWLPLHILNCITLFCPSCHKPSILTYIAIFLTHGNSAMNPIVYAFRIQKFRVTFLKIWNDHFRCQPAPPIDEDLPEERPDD

Adenosine receptor A2b [6] = molecular target: T4, Adenosine receptor A2b (Homo sapiens, UniProt P29275); experiment: Displacement of [3H]DPCPX from human Adenosine A2B receptor expressed in HEK293 cells; range 118-146; assay type: cell-based
T4 sequence (P29275 whole entry): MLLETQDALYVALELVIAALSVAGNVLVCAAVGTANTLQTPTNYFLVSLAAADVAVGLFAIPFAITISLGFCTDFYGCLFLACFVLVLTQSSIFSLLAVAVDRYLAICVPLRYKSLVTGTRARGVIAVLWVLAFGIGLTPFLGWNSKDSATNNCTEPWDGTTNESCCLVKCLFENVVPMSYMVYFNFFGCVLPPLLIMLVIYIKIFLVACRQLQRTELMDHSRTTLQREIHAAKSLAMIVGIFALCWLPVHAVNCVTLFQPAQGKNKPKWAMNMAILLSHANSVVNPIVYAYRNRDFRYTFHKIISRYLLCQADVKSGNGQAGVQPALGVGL
In short: (§1)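 Competition binding on membranes of HEK-293 cells carrying recombinant human A2B receptor. Incubation 60 min at 25 °C in 50 mM Tris HCl pH 7.4 with 10 mM MgCl2, 1 mM EDTA, 0.1 mM benzamidine and 2 IU/mL adenosine deaminase. Radioligand 40 nM [3H]DPCPX, at least six to eight test concentrations. NECA defined nonspecific binding. Bound ligand separated on glass-fibre filters and counted; n = 3-6.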

Adenosine receptor A1 [7] = molecular target: T3, Adenosine receptor A1; experiment: Displacement of [3H]DPCPX from human Adenosine A1 receptor expressed in CHO cells; range 389-640; assay type: cell-based
In short: (§2)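 Human recombinant A1 receptor in CHO cell membranes, resuspended in 50 mM Tris HCl pH 7.4. Displacement run 120 min at 25 °C with 1 nM [3H]DPCPX, 50 µg protein per assay, and at least six to eight test concentrations. Nonspecific binding defined with CHA. Bound and free separated on glass-fiber filters; filter radioactivity counted. n = 3-6.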

Adenosine receptor A2a [8] = molecular target: T2, Adenosine receptor A2a; experiment: Displacement of [3H]SCH-58261 from human Adenosine A2A receptor expressed in HEK293 cells; range 30-54; assay type: cell-based
Adenosine receptor A3 [9] = molecular target: T1, Adenosine receptor A3; experiment: Displacement of [3H]MRE3008-F20 from human Adenosine A3 receptor expressed in HEK cells; range 0.29-0.47; assay type: cell-based, HEK293
Adenosine receptor A2b [10] = molecular target: T4, Adenosine receptor A2b; experiment: Displacement of [3H]DPCPX from human Adenosine A2B receptor expressed in HEK293 cells; range 261-336; assay type: cell-based
In short: (§3)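 Membranes from HEK-293 cells with human recombinant A2B receptor. Incubation 60 min at 25 °C in 50 mM Tris HCl, 10 mM MgCl2, 1 mM EDTA, 0.1 mM benzamidine, pH 7.4, with 2 IU/mL adenosine deaminase and 40 nM [3H]DPCPX. At least six to eight test concentrations. Nonspecific binding defined with NECA. n = 3-6.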

Adenosine receptor A1 [11] = molecular target: T3, Adenosine receptor A1; experiment: Displacement of [3H]DPCPX from human Adenosine A1 receptor expressed in CHO cells; range […]; assay type: cell-based
In short: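 Competition binding on membranes of CHO cells stably expressing human A1 receptor, resuspended in 50 mM Tris HCl pH 7.4. Incubation 120 min at 25 °C with 1 nM [3H]DPCPX, 50 µg protein per assay and at least six to eight test concentrations. CHA defined nonspecific binding. Bound ligand separated on glass-fibre filters and counted; n = 3-6.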

Adenosine receptor A2b [12] = molecular target: T4, Adenosine receptor A2b; experiment: Displacement of [3H]DPCPX from human Adenosine A2B receptor expressed in HEK293 cells; range 67-141; assay type: cell-based; in short: as §1
Adenosine receptor A3 [13] = molecular target: T1, Adenosine receptor A3; experiment: Displacement of [3H]MRE3008-F20 from human Adenosine A3 receptor expressed in HEK cells; range 0.23-0.40; assay type: cell-based, HEK293
Adenosine receptor A2a [14] = molecular target: T2, Adenosine receptor A2a; experiment: Displacement of [3H]SCH-58,261 from human Adenosine A2A receptor expressed in HEK293 cells; range 122-187; assay type: cell-based
Adenosine receptor A2a [15] = molecular target: T2, Adenosine receptor A2a; experiment: Displacement of [3H]SCH-58261 from human Adenosine A2A receptor expressed in HEK293 cells; range 199-311; assay type: cell-based
Adenosine receptor A1 [16] = molecular target: T3, Adenosine receptor A1; experiment: Displacement of [3H]DPCPX from human Adenosine A1 receptor expressed in CHO cells; assay type: cell-based; in short: as §2
Adenosine receptor A2b [17] = molecular target: T4, Adenosine receptor A2b; experiment: Displacement of [3H]DPCPX binding at human Adenosine A2B receptor expressed in HEK293 cells; assay type: cell-based; in short: as §3
Adenosine receptor A3 [18] = molecular target: T1, Adenosine receptor A3; experiment: Displacement of [3H]MRE3008-F20 from human Adenosine A3 receptor expressed in HEK cells; range 31-50; assay type: cell-based, HEK293
Adenosine receptor A2b [19] = molecular target: T4, Adenosine receptor A2b; experiment: biochemical
Adenosine receptor A1 [20] = molecular target: T3, Adenosine receptor A1; experiment: biochemical
Adenosine receptor A3 [21] = molecular target: T1, Adenosine receptor A3; experiment: Displacement of [3H]MRE3008-F20 from human Adenosine A3 receptor expressed in HEK cells; range 0.13-0.20; assay type: cell-based, HEK293
Adenosine receptor A2a [22] = molecular target: T2, Adenosine receptor A2a; experiment: biochemical
Adenosine receptor A3 [23] = molecular target: T1, Adenosine receptor A3; experiment: Inhibition of IB-MECA agonist-mediated cAMP production in membranes of CHO cells expressing human Adenosine A3 receptor; assay type: functional, cell-based
In short: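 Human A3-CHO membranes (in 50 mM Tris HCl, 10 mM MgCl2, 1 mM EDTA, pH 7.4) were preincubated for 10 min at 37 °C with 5 µM GTP, 0.5 mM Ro 20-1724 and 2.0 IU/mL adenosine deaminase. IB-MECA (100 nM) or antagonist was then added with 1 mM ATP and forskolin for 10 min. The reaction was stopped by 2 min boiling. cAMP was measured by [3H]cAMP competitive protein binding using beef adrenal binding protein, 150 min at 4 °C.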

T2 sequence (P29274 whole entry): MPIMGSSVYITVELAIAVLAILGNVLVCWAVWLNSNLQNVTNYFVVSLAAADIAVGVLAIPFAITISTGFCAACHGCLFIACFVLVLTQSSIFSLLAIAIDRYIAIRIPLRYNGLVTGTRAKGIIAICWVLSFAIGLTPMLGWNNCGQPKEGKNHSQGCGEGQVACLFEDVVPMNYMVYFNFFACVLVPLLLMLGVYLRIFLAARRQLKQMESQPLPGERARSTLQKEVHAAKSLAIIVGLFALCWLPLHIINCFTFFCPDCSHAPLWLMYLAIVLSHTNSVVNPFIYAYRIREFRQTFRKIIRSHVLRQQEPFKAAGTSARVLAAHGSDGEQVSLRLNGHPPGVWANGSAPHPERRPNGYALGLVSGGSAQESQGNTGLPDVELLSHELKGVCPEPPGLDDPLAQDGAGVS

SMILES: CCn1cc2c(nc(NC(=O)Nc3ccc(C)cc3)n3nc(-c4ccco4)nc23)n1
Ratio [1]: 943
Ki (Adenosine receptor A3 [2]): 0.14 nM
Ki (Adenosine receptor A2a [3]): 30 nM
Ratio [4]: 1870
Ki (Adenosine receptor A1 [5]): 262 nM
Ki (Adenosine receptor A2b [6]): 132 nM

SMILES: CCn1cc2c(nc(NC(=O)Nc3ccc(Br)cc3)n3nc(-c4ccco4)nc23)n1
Ratio [1]: 800
Ki (Adenosine receptor A1 [7]): 500 nM
Ki (Adenosine receptor A2a [8]): 40 nM
Ki (Adenosine receptor A3 [9]): 0.37 nM
Ki (Adenosine receptor A2b [10]): 296 nM
Ratio [4]: 1350

SMILES: CCn1cc2c(nc(NC(=O)Nc3ccc(S(=O)(=O)O)cc3)n3nc(-c4ccco4)nc23)n1
Ratio [1]: > 250
Ki (Adenosine receptor A2a [15]): 249 nM
Ki (Adenosine receptor A1 [16]): > 10000 nM
Ki (Adenosine receptor A2b [17]): > 10000 nM
Ki (Adenosine receptor A3 [18]): 40 nM
Ratio [4]: > 250

More lines, now with the values ahead:

Ratio [1]: 323
Ki (Adenosine receptor A1 [11]): 348 nM
Ki (Adenosine receptor A2b [12]): 97 nM
Ki (Adenosine receptor A3 [13]): 0.3 nM
Ratio [4]: 1160
Ki (Adenosine receptor A2a [14]): 150 nM
SMILES: CCn1cc2c(nc(NC(=O)Nc3ccccc3Cl)n3nc(-c4ccco4)nc23)n1

Ratio [1]: 1390
Ki (Adenosine receptor A2b [19]): 222 nM
Ki (Adenosine receptor A1 [20]): 594 nM
Ki (Adenosine receptor A3 [21]): 0.16 nM
Ki (Adenosine receptor A2a [22]): 381 nM
IC50 (Adenosine receptor A3 [23]): 2 nM
Ratio [4]: 3710
SMILES: Cn1cc2c(nc(NC(=O)Nc3ccccc3)n3nc(-c4ccco4)nc23)n1
